ChEMBL document CHEMBL1139844, “Synthesis and antimalarial activity of side chain modified 4-aminoquinoline derivatives” (J Med Chem, 2007)
Values after ≈ are worked out from the molar mass of the structure shown.

Columns and labels:
[1] = Inhibition of beta-hematin polymerization; parameters: species or system Plasmodium falciparum
Plasmodium falciparum = test: Antiplasmodial activity against Plasmodium falciparum NF54; format: functional, organism-based
Plasmodium yoelii = test: Antimalarial activity against Plasmodium yoelii N67 infected in Swiss mice (Mus musculus) at 30 mg/kg, intraperitoneally; format: functional; details: route intraperitoneal
Outline: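 Swiss mice infected with P. yoelii N-67, dosed ip at 30 mg/kg once daily for four consecutive days; saline-treated controls. Parasitaemia on day 4 gives % suppression = [(C − T)/C] × 100 (C, T = control, treated parasitaemia). Mean survival time counted only for mice dying within the 28-day observation period; survivors beyond 28 days excluded.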

Mus musculus = test: Mean survival time of Swiss mice (Mus musculus) infected with Plasmodium yoelii N67 at 30 mg/kg, intraperitoneally; format: functional; details: route intraperitoneal
Outline: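 Swiss mice infected with P. yoelii N-67; test compounds at 30 mg/kg given intraperitoneally once daily on four consecutive days; saline-treated mice as controls. Mice followed for 28 days; mean survival time (± SE) counted only for mice dying within that period, with survivors beyond 28 days excluded.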

| IC50 [1] [equivalents] | IC50 (Plasmodium falciparum) [nM] | MIC (Plasmodium falciparum) [µM] | SMILES | Activity (Plasmodium yoelii) [%] | MST (Mus musculus) [days] |
| --- | --- | --- | --- | --- | --- |
| 0.88 | 6150 | 10.4 (≈ 5 µg/mL) | O=C1CCSC(c2c(Cl)cccc2Cl)N1CCCNc1ccnc2cc(Cl)ccc12 (stereo not given) |  |  |
| 0.75 | 980 | 1.2 (≈ 0.502 µg/mL) | O=C1CSC(c2ccc(Cl)cc2)N1CCNc1ccnc2cc(Cl)ccc12 (stereo not given) |  |  |
| 1.02 | 2330 | 5.65 (≈ 1.9 µg/mL) | CC1SCN(CCCNc2ccnc3cc(Cl)ccc23)C1=O (stereo not given) |  |  |
| 0.65 | 2190 | 9.45 (≈ 5 µg/mL) | O=C1c2ccccc2SC(c2c(Cl)cccc2Cl)N1CCCNc1ccnc2cc(Cl)ccc12 (stereo not given) |  |  |
| 0.47 | 4070 | 4.62 (≈ 2 µg/mL) | O=C1CCSC(c2ccc(Cl)cc2)N1CCNc1ccnc2cc(Cl)ccc12 (stereo not given) |  |  |
| 0.85 | 1980 | 4.08 (≈ 1.82 µg/mL) | O=C1CSC(c2ccc(Cl)cc2)N1CCCCNc1ccnc2cc(Cl)ccc12 (stereo not given) |  |  |
| 0.97 | 3070 | 13.8 (≈ 7.5 µg/mL) | O=C1c2ccccc2SC(c2c(Cl)cccc2Cl)N1CCCCNc1ccnc2cc(Cl)ccc12 (stereo not given) |  |  |
| 0.78 | 429 | 1.3 (≈ 0.499 µg/mL) | O=C1c2ccccc2SCN1CCCNc1ccnc2cc(Cl)ccc12 |  |  |
| 0.98 | 2140 | 3.25 (≈ 1 µg/mL) | O=C1CSCN1CCNc1ccnc2cc(Cl)ccc12 |  |  |
| 0.89 | 1510 | 2.51 (≈ 0.999 µg/mL) | O=C1c2ccccc2SCN1CCCCNc1ccnc2cc(Cl)ccc12 |  |  |
| 0.64 | 3030 | 6.17 (≈ 2.97 µg/mL) | O=C1CSC(c2c(Cl)cccc2Cl)N1CCCCNc1ccnc2cc(Cl)ccc12 (stereo not given) |  |  |
| 0.46 | 1030 | 2.02 (≈ 0.999 µg/mL) | O=C1c2ccccc2SC(c2ccc(Cl)cc2)N1CCCNc1ccnc2cc(Cl)ccc12 (stereo not given) |  |  |
| 0.96 | 1810 | 2.48 (≈ 0.833 µg/mL) | O=C1CCSCN1CCCNc1ccnc2cc(Cl)ccc12 |  |  |
| 0.91 | 2650 | 5.96 (≈ 2 µg/mL) | O=C1CSCN1CCCCNc1ccnc2cc(Cl)ccc12 |  |  |
| 0.96 | 1650 | 3.11 (≈ 1 µg/mL) | O=C1CSCN1CCCNc1ccnc2cc(Cl)ccc12 |  |  |
| 0.89 | 1810 | 2.86 (≈ 1 µg/mL) | O=C1CCSCN1CCCCNc1ccnc2cc(Cl)ccc12 |  |  |
| 0.49 | 291 | 5.88 (≈ 3.03 µg/mL) | O=C1c2ccccc2SC(c2c(Cl)cccc2Cl)N1CCNc1ccnc2cc(Cl)ccc12 (stereo not given) |  |  |
| 0.45 | 3270 | 4.28 (≈ 2 µg/mL) | O=C1CCSC(c2c(Cl)cccc2Cl)N1CCNc1ccnc2cc(Cl)ccc12 (stereo not given) |  |  |
| 0.98 | 1290 | 5.73 (≈ 2 µg/mL) | CC1SCN(CCCCNc2ccnc3cc(Cl)ccc23)C1=O (stereo not given) |  |  |
| 0.56 | 1040 | 1.16 (≈ 0.502 µg/mL) | O=C1CSC(c2ccc(Cl)cc2)N1CCCNc1ccnc2cc(Cl)ccc12 (stereo not given) |  |  |
| 1.05 | 1680 | 3.11 (≈ 1 µg/mL) | CC1SCN(CCNc2ccnc3cc(Cl)ccc23)C1=O (stereo not given) |  |  |
| 0.99 | 2920 | 6.21 (≈ 2 µg/mL) | O=C1CCSCN1CCNc1ccnc2cc(Cl)ccc12 |  |  |
| 0.95 | 1270 | 2.17 (≈ 1.1 µg/mL) | O=C1c2ccccc2SC(c2ccc(Cl)cc2)N1CCCCNc1ccnc2cc(Cl)ccc12 (stereo not given) |  |  |
| 0.58 | 7150 | 15.2 (≈ 7.5 µg/mL) | O=C1CCSC(c2c(Cl)cccc2Cl)N1CCCCNc1ccnc2cc(Cl)ccc12 (stereo not given) |  |  |

| SMILES | IC50 [1] [equivalents] | IC50 (Plasmodium falciparum) [nM] | MIC (Plasmodium falciparum) [µM] | Activity (Plasmodium yoelii) [%] | MST (Mus musculus) [days] |
| --- | --- | --- | --- | --- | --- |
| O=C1c2ccccc2SC(c2ccc(Cl)cc2)N1CCNc1ccnc2cc(Cl)ccc12 (stereo not given) | 0.24 | 13 | 0.26 (≈ 0.125 µg/mL) | 81 | 15.2 |
| O=C1CSC(c2c(Cl)cccc2Cl)N1CCNc1ccnc2cc(Cl)ccc12 (stereo not given) | 0.46 | 39 | 0.55 (≈ 0.249 µg/mL) | 76.08 | 14.6 |
| O=C1CSC(c2c(Cl)cccc2Cl)N1CCCNc1ccnc2cc(Cl)ccc12 (stereo not given) | 0.39 | 138 | 0.27 (≈ 0.126 µg/mL) | 40.08 | 10.6 |
| CCN(CC)CCCC(C)Nc1ccnc2cc(Cl)ccc12 (stereo not given) [CHLOROQUINE] |  |  | 0.39 (≈ 0.125 µg/mL) | 99.99 | 20 |
| O=C1CCSC(c2ccc(Cl)cc2)N1CCCNc1ccnc2cc(Cl)ccc12 (stereo not given) | 0.62 | 14 | 0.28 (≈ 0.125 µg/mL) | 23.5 | 12 |
| O=C1c2ccccc2SCN1CCNc1ccnc2cc(Cl)ccc12 | 0.94 | 65 | 0.68 (≈ 0.252 µg/mL) | 48.33 | 11.4 |
| O=C1CCSC(c2ccc(Cl)cc2)N1CCCCNc1ccnc2cc(Cl)ccc12 (stereo not given) | 0.76 | 271 | 0.54 (≈ 0.249 µg/mL) | 62.32 | 13.8 |
